Source: ChEMBL document CHEMBL1138651, “Synthesis of small molecule CDC25 phosphatases inhibitors” (Bioorg Med Chem Lett, 2004)

Biological target: T1, M-phase inducer phosphatase 3 (Homo sapiens, UniProt P30307)
T1 sequence (P30307 whole entry): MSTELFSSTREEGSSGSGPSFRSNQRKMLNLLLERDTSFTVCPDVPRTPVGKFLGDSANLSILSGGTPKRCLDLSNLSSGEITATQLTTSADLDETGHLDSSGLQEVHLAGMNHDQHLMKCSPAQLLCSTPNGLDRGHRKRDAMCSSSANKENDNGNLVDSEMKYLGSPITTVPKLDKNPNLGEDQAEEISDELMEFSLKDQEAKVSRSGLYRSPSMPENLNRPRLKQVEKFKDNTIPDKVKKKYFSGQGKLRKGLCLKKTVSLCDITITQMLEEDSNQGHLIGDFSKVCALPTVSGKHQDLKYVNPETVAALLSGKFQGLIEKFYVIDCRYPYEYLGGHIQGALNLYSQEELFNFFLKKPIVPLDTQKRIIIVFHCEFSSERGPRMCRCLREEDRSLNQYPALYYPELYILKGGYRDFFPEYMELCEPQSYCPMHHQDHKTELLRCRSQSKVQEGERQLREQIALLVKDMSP
Assay: Inhibitory concentration for human cell division cycle 25 degree C phosphatase; […]

SMILES	IC50 [µM]
CN(CCc1ccc([N+](=O)[O-])cc1)Cc1ccc(N(C)C)cc1	> 80
COc1cccc(CN(C)CCc2ccc([N+](=O)[O-])cc2)c1OC	> 80
CN(CCc1ccc([N+](=O)[O-])cc1)Cc1ccccc1O	> 80
COc1cccc(CN(C)CCc2ccc([N+](=O)[O-])cc2)c1O	> 80
CN(CCc1ccc([N+](=O)[O-])cc1)Cc1ccccc1	> 80
CN(CCc1ccc([N+](=O)[O-])cc1)Cc1cccc(N(C)C)c1	> 80
COc1cc(N(C)C)ccc1CN(C)CCc1ccc([N+](=O)[O-])cc1	> 80
COc1cccc(CN(C)CCc2ccc([N+](=O)[O-])cc2)c1	> 80
COc1ccc(OC)c(CN(C)CCc2ccc([N+](=O)[O-])cc2)c1	> 80
CN(CCc1ccc([N+](=O)[O-])cc1)Cc1cc([N+](=O)[O-])ccc1O	> 80

Biological target: T1, M-phase inducer phosphatase 3
Assay: Inhibitory concentration for human cell division cycle 25 degree C phosphatase
How it was run: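 Recombinant human CDC25C expressed as an MBP fusion, assayed with 3-O-methylfluorescein phosphate (OMFP) as substrate. Dose-response used to derive IC50, with menadione as positive control. Values are the mean ± SEM of at least two independent experiments. Compounds with IC50 > 80 µM were scored not active.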

SMILES	IC50 [µM]
CN(C)c1ccc(O)c(CNCCc2ccc([N+](=O)[O-])cc2)c1	3.9
COc1cc(N(C)C)cc(CNCCc2ccc([N+](=O)[O-])cc2)c1O	4
CN(CCc1ccc([N+](=O)[O-])cc1)Cc1cc(N(C)C)ccc1O	5.6
COc1cc(CN(C)CCc2ccc([N+](=O)[O-])cc2)cc(N(C)C)c1O	20.7
CC1=CC(=O)c2ccccc2C1=O [MENADIONE]	18.8
